{
  "source": "ChEMBL document CHEMBL3779840",
  "about": "“Discovery of 2-((3-Amino-4-methylphenyl)amino)-N-(2-methyl-5-(3-(trifluoromethyl)benzamido)phenyl)-4-(methylamino)pyrimidine-5-carboxamide (CHMFL-ABL-053) as a Potent, Selective, and Orally Available BCR-ABL/SRC/p38 Kinase Inhibitor for Chronic Myeloid Leukemia” (J Med Chem, 2016)",
  "key": {"[1]": {"biological_target": "T1, Bcr/Abl fusion protein (Homo sapiens) (UniProt P00519+P11274)", "T1 sequence (P00519 whole entry, looked up, the tested form may be a part)": "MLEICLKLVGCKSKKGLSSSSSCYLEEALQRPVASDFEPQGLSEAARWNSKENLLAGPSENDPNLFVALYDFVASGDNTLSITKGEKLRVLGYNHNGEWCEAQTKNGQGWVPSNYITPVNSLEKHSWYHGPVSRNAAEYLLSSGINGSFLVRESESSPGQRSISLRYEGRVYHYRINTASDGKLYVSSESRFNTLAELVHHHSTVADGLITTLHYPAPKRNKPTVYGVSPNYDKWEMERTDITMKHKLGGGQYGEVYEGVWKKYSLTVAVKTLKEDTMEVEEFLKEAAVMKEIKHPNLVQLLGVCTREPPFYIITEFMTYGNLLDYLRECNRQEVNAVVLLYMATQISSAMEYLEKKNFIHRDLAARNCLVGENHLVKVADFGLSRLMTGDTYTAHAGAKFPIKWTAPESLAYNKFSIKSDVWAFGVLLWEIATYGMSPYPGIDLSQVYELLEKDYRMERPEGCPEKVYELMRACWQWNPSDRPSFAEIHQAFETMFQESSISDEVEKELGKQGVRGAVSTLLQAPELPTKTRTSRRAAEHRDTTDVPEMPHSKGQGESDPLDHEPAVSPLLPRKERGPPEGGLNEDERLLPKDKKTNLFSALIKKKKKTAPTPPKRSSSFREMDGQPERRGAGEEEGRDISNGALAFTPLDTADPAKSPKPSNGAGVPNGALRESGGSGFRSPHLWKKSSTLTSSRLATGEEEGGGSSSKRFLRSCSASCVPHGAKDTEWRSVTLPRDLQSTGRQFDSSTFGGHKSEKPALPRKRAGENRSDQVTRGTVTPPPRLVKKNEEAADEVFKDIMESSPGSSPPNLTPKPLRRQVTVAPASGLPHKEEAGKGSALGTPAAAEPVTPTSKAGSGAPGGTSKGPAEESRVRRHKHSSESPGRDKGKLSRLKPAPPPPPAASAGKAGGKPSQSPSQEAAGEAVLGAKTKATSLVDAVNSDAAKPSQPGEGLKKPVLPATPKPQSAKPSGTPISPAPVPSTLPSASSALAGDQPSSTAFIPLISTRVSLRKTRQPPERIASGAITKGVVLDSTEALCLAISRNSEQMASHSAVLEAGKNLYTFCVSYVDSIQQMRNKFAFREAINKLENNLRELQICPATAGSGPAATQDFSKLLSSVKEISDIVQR", "T1 sequence (P11274 whole entry, looked up, the tested form may be a part)": "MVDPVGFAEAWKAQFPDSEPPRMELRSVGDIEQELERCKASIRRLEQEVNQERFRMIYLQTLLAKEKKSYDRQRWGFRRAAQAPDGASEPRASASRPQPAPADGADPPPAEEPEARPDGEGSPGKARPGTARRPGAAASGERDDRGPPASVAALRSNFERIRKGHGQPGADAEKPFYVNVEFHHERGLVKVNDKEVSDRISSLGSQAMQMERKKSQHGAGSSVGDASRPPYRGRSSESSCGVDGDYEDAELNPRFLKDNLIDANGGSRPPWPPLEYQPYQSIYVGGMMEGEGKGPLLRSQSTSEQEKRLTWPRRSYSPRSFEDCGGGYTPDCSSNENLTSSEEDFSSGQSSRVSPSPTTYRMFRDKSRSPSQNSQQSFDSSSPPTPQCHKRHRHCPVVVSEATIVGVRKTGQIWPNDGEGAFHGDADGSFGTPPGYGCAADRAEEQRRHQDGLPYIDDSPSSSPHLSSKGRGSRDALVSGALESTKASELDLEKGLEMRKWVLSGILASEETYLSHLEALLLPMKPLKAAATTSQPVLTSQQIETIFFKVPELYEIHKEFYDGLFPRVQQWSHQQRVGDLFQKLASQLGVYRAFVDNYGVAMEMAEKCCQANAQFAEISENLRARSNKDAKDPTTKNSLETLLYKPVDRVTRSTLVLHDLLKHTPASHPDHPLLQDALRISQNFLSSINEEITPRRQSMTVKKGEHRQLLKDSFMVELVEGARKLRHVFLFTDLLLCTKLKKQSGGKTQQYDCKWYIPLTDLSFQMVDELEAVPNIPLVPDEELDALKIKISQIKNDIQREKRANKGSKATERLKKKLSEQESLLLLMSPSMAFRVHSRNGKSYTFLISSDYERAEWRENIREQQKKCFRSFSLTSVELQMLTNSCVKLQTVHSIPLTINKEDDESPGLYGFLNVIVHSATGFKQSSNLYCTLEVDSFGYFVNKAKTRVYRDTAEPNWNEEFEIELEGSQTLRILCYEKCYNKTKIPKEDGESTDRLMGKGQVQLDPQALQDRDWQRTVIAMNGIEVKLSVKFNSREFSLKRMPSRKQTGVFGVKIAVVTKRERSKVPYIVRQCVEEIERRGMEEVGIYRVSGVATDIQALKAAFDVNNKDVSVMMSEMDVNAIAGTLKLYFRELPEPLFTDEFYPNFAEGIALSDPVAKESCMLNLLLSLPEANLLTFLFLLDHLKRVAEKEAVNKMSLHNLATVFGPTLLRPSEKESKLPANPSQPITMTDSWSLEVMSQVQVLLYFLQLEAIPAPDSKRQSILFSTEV", "test": "Inhibition of BCR/ABL in human K562 cells assessed as downregulation of Stat5 phosphorylation at […] site after 1 hr by immunoblotting method", "assay_type": "cell-based", "how_it_was_run": "(§1)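 KU812, K562 and MEG-01 cells were exposed to compound at the indicated concentrations for 1 h. Whole-cell lysates were then analysed by Western blot for phosphorylated signaling proteins.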"}, "[2]": {"test": "Mean residence time (0 to infinity) in Sprague-Dawley rat at 10 mg/kg, po", "assay_type": "ADME, organism-based", "conditions": "in vivo"}, "[3]": {"tested_on": "Mast/stem cell growth factor receptor Kit (Homo sapiens), P10721 [V559D]", "test": "Inhibition of partial length human KIT V559D mutant expressed in bacterial expression system assessed as residual activity at 1 uM relative to control"}, "[4]": {"biological_target": "Tyrosine-protein kinase HCK (Homo sapiens) (UniProt P08631)", "sequence (P08631 2-526 limits assumed)": "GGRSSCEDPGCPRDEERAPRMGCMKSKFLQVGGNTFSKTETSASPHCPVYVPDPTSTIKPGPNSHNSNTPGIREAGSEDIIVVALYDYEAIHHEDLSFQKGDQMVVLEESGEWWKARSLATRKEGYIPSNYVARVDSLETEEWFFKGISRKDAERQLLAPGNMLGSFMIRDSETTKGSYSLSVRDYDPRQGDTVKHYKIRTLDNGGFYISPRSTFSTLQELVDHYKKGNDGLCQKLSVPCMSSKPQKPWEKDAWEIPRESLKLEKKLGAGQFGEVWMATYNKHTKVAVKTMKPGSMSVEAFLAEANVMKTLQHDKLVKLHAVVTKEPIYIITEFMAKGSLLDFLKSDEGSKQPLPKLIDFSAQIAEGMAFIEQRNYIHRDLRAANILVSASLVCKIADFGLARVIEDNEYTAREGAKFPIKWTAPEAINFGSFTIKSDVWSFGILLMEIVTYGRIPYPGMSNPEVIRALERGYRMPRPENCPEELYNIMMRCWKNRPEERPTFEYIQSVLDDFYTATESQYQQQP", "test": "Inhibition of full length human wild type HCK expressed in bacterial expression system assessed as residual activity at 1 uM relative to control"}, "[5]": {"test": "Mean residence time (0 to infinity) in Sprague-Dawley rat at 1 mg/kg, iv", "assay_type": "ADME, organism-based", "conditions": "in vivo"}, "[6]": {"biological_target": "T1, Bcr/Abl fusion protein (Homo sapiens)", "test": "Inhibition of BCR/ABL in human KU812 cells assessed as downregulation of ERK phosphorylation at Thr202/Tyr204 site after 1 hr by immunoblotting method", "assay_type": "cell-based", "how_it_was_run": "as §1"}, "[7]": {"tested_on": "KU812 cell line", "test": "Induction of apoptosis in human KU812 cells assessed as increase in cleaved caspase3 level at 100 nM after 24 hrs by immunoblotting method", "assay_type": "functional, cell-based"}, "[8]": {"biological_target": "T1, Bcr/Abl fusion protein (Homo sapiens)", "test": "Inhibition of BCR/ABL autophosphorylation at Y245 site in human K562 cells at 300 nM after 1 hr by immunoblotting method", "assay_type": "cell-based", "how_it_was_run": "as §1"}, "[9]": {"biological_target": "T1, Bcr/Abl fusion protein (Homo sapiens)", "test": "Inhibition of BCR/ABL in human MEG01 cells assessed as downregulation of Stat5 phosphorylation at […] site after 1 hr by immunoblotting method", "assay_type": "cell-based", "conditions": "MEG-01", "how_it_was_run": "as §1"}, "[10]": {"tested_on": "Mast/stem cell growth factor receptor Kit (Homo sapiens), P10721 [L576P]", "test": "Inhibition of partial length human KIT L576P mutant expressed in bacterial expression system assessed as residual activity at 1 uM relative to control"}, "[11]": {"test": "Antiproliferative activity against human KU812 cells assessed as cell viability after 72 hrs by CellTiter-Glo or CCK-8 assay", "assay_type": "functional", "conditions": "KU812, 72 h"}, "[12]": {"biological_target": "Tyrosine-protein kinase Blk (Homo sapiens) (UniProt P51451)", "sequence (P51451 2-505 limits assumed)": "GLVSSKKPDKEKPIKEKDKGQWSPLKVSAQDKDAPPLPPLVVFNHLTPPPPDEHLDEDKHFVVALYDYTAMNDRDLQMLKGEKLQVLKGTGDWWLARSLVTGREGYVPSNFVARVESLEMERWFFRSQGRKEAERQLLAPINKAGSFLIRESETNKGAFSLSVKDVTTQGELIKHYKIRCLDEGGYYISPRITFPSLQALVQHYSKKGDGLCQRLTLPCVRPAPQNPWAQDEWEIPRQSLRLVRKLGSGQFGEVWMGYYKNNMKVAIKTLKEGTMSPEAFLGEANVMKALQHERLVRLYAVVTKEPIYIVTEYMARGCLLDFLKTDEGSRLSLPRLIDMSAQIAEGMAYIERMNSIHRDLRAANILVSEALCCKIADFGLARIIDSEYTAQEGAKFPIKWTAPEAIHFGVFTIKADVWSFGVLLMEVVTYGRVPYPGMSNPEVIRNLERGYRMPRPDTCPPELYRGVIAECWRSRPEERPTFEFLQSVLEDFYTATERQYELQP", "test": "Inhibition of partial length human wild type BLK expressed in bacterial expression system assessed as residual activity at 1 uM relative to control"}, "[13]": {"tested_on": "Bcr/Abl fusion protein (Homo sapiens), P00519+P11274 [Q252H]", "conditions": "BaF3"}, "[14]": {"test": "AUC(0 to t) in Sprague-Dawley rat at 1 mg/kg, iv", "assay_type": "ADME, organism-based", "conditions": "in vivo"}, "[15]": {"tested_on": "KU812 cell line", "test": "Induction of apoptosis in human KU812 cells assessed as increase in cleaved PARP level at 100 nM after 24 hrs by immunoblotting method", "assay_type": "functional, cell-based"}, "[16]": {"tested_on": "BaF3", "conditions": "Homo sapiens"}, "[17]": {"test": "Cmax in Sprague-Dawley rat at 1 mg/kg, iv", "assay_type": "ADME, organism-based", "parameters": "dose 1 mg/kg, route intravenous", "conditions": "in vivo"}, "[18]": {"biological_target": "T1, Bcr/Abl fusion protein (Homo sapiens)", "conditions": "BaF3"}, "[19]": {"test": "Tmax in Sprague-Dawley rat at 10 mg/kg, po", "assay_type": "ADME, organism-based", "conditions": "in vivo"}, "[20]": {"tested_on": "K562", "test": "Induction of apoptosis in human K562 cells assessed as increase in cleaved caspase3 level at 100 nM after 48 hrs by immunoblotting method", "assay_type": "functional, cell-based"}, "[21]": {"biological_target": "Mast/stem cell growth factor receptor Kit (Homo sapiens, UniProt P10721)", "test": "Inhibition of His-tagged recombinant human c-Kit […] expressed in mammalian expression system"}, "[22]": {"biological_target": "T1, Bcr/Abl fusion protein (Homo sapiens)", "conditions": "BaF3", "remark": "listed apart in the source"}, "[23]": {"biological_target": "T1, Bcr/Abl fusion protein (Homo sapiens)", "test": "Inhibition of BCR/ABL in human K562 cells assessed as downregulation of ERK phosphorylation at Thr202/Tyr204 site after 1 hr by immunoblotting method", "assay_type": "cell-based", "how_it_was_run": "as §1"}, "[24]": {"biological_target": "Epithelial discoidin domain-containing receptor 1 (Homo sapiens, UniProt Q08345)", "test": "Inhibition of GST-tagged human DDR1 (440 to 876 residues) expressed in Baculovirus expression system"}, "[25]": {"biological_target": "T2, Mitogen-activated protein kinase 14 (Homo sapiens, UniProt Q16539)", "T2 sequence (Q16539 whole entry)": "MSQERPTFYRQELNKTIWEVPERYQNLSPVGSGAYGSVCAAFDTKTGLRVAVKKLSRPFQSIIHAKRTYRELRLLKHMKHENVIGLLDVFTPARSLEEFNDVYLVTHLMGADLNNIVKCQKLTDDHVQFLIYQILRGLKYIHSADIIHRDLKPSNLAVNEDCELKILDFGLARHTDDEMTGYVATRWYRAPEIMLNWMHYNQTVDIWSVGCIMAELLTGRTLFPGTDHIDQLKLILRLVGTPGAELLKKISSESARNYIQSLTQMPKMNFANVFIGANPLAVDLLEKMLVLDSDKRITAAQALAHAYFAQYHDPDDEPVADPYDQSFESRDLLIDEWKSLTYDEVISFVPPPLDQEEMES", "test": "Inhibition of full length recombinant GST-tagged human p38-alpha expressed in Escherichia coli", "how_it_was_run": "(§2)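 IC50 values were determined with the Invitrogen SelectScreen biochemical kinase assay.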"}, "[26]": {"test": "AUC(0 to infinity) in Sprague-Dawley rat at 10 mg/kg, po", "assay_type": "ADME, organism-based", "parameters": "dose 10 mg/kg, time infinity, route oral", "conditions": "in vivo"}, "[27]": {"biological_target": "T1, Bcr/Abl fusion protein (Homo sapiens)", "test": "Inhibition of BCR/ABL in human MEG01 cells assessed as downregulation of CrkL phosphorylation at […] site after 1 hr by immunoblotting method", "assay_type": "cell-based", "conditions": "MEG-01", "how_it_was_run": "as §1"}, "[28]": {"biological_target": "T2, Mitogen-activated protein kinase 14", "test": "Inhibition of full length human wild type p38-alpha expressed in bacterial expression system assessed as residual activity at 1 uM relative to control"}, "[29]": {"biological_target": "T3, Proto-oncogene tyrosine-protein kinase Src (Homo sapiens, UniProt P12931)", "T3 sequence (P12931 2-536 limits assumed)": "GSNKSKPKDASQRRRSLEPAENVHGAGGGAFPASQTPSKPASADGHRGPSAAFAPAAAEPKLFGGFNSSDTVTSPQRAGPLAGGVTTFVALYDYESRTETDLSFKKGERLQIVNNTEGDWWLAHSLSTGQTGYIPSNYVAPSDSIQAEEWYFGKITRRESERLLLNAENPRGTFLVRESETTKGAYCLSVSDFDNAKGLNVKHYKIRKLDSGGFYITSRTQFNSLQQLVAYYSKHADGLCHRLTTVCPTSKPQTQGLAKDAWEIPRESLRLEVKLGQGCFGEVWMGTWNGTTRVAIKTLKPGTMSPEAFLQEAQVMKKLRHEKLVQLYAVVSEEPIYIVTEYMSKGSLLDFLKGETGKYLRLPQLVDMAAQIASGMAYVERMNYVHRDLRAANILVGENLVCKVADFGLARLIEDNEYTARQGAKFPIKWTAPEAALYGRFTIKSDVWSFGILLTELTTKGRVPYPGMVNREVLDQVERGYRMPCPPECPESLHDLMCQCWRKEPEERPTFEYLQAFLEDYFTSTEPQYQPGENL", "conditions": "BaF3"}, "[30]": {"tested_on": "MEG-01", "test": "Induction of cell cycle arrest in human MEG01 cells assessed as accumulation at G0/G1-phase after 12 hrs by propidium iodide/RNase staining based flow cytometry", "assay_type": "functional"}, "[31]": {"biological_target": "T1, Bcr/Abl fusion protein (Homo sapiens)", "test": "Inhibition of BCR/ABL in human K562 cells assessed as downregulation of CrkL phosphorylation at […] site after 1 hr by immunoblotting method", "assay_type": "cell-based", "how_it_was_run": "as §1"}, "[32]": {"tested_on": "Bcr/Abl fusion protein (Homo sapiens), P00519+P11274 [Y253F]", "conditions": "BaF3"}, "[33]": {"biological_target": "T3, Proto-oncogene tyrosine-protein kinase Src", "test": "Inhibition of partial length human wild type SRC expressed in bacterial expression system assessed as residual activity at 1 uM relative to control"}, "[34]": {"biological_target": "Tyrosine-protein kinase Blk (Homo sapiens) (UniProt P51451)", "conditions": "BaF3"}, "[35]": {"biological_target": "T2, Mitogen-activated protein kinase 14", "test": "Inhibition of P38-alpha phosphorylation in human K562 cells at 0.01 to 3 uM after 1 hr by immunoblotting method", "assay_type": "cell-based", "how_it_was_run": "as §1"}, "[36]": {"biological_target": "Tyrosine-protein kinase ABL1 (Homo sapiens, UniProt P00519)", "sequence (P00519 whole entry)": "as the sequence (P00519 whole entry, looked up, the tested form may be a part) above", "test": "Inhibition of full length recombinant human ABL1 expressed in Baculovirus expression system", "how_it_was_run": "as §2"}, "[37]": {"tested_on": "BaF3", "conditions": "Homo sapiens", "remark": "listed apart in the source"}, "[38]": {"test": "Apparent volume of distribution in Sprague-Dawley rat at 1 mg/kg, iv", "assay_type": "ADME, organism-based", "conditions": "in vivo, read-out: Vd(app)"}, "[39]": {"tested_on": "MV4-11", "test": "Antiproliferative activity against human MV4-11 cells assessed as cell viability after 72 hrs by CellTiter-Glo or CCK-8 assay", "assay_type": "functional", "conditions": "MV4-11, 72 h"}, "[40]": {"tested_on": "MEG-01", "test": "Induction of apoptosis in human MEG01 cells assessed as increase in cleaved PARP level at 100 nM after 48 hrs by immunoblotting method", "assay_type": "functional, cell-based"}},
  "note": "The source made the active and inactive calls. The rule behind the calls is not given here.",
  "data": [
    {"smiles": "CNc1nc(Nc2ccc(C)c(N)c2)ncc1C(=O)Nc1cc(NC(=O)c2cccc(C(F)(F)F)c2)ccc1C", "values": [
      {"measurement": "inhibition", "setting": "[1]", "result": "Dose-dependent effect"},
      {"measurement": "MRT inf", "setting": "[2]", "result": 5.51, "unit": "h"},
      {"measurement": "Activity", "setting": "[3]", "result": 1, "unit": "%"},
      {"measurement": "Activity", "setting": "[4]", "result": 0.7, "unit": "%"},
      {"measurement": "MRT inf", "setting": "[5]", "result": 3.1, "unit": "h"},
      {"measurement": "inhibition", "setting": "[6]", "result": "Dose-dependent effect"},
      {"measurement": "Activity", "setting": "[7]", "result": "Active"},
      {"measurement": "inhibition", "setting": "[8]", "result": "Active"},
      {"measurement": "inhibition", "setting": "[9]", "result": "Dose-dependent effect"},
      {"measurement": "Activity", "setting": "[10]", "result": 0.8, "unit": "%"},
      {"measurement": "GI50", "setting": "[11]", "result": 25, "unit": "nM"},
      {"measurement": "Activity", "setting": "[12]", "result": 0.55, "unit": "%"},
      {"measurement": "GI50", "setting": "[13]", "result": 140, "unit": "nM"},
      {"measurement": "AUC(0-t)", "setting": "[14]", "result": 636, "unit": "ng·h/mL"},
      {"measurement": "Activity", "setting": "[15]", "result": "Active"},
      {"measurement": "GI50", "setting": "[16]", "result": 9250, "unit": "nM"},
      {"measurement": "Cmax", "setting": "[17]", "result": 2400, "unit": "ng/mL"},
      {"measurement": "GI50", "setting": "[18]", "result": 440, "unit": "nM"},
      {"measurement": "Tmax", "setting": "[19]", "result": 1, "unit": "h"},
      {"measurement": "Activity", "setting": "[20]", "result": "Active"},
      {"measurement": "IC50", "setting": "[21]", "result": "> 10000", "unit": "nM"},
      {"measurement": "GI50", "setting": "[22]", "result": 7, "unit": "nM"},
      {"measurement": "inhibition", "setting": "[23]", "result": "Dose-dependent effect"},
      {"measurement": "IC50", "setting": "[24]", "result": 292, "unit": "nM"},
      {"measurement": "IC50", "setting": "[25]", "result": 62, "unit": "nM"},
      {"measurement": "AUC(0-inf)", "setting": "[26]", "result": 1740, "unit": "ng·h/mL"},
      {"measurement": "inhibition", "setting": "[27]", "result": "Dose-dependent effect"},
      {"measurement": "Activity", "setting": "[28]", "result": 0, "unit": "%"},
      {"measurement": "GI50", "setting": "[29]", "result": 200, "unit": "nM"},
      {"measurement": "Activity", "setting": "[30]", "result": "Dose-dependent effect"},
      {"measurement": "inhibition", "setting": "[31]", "result": "Dose-dependent effect"},
      {"measurement": "GI50", "setting": "[32]", "result": 363, "unit": "nM"},
      {"measurement": "Activity", "setting": "[33]", "result": 0.5, "unit": "%"},
      {"measurement": "GI50", "setting": "[34]", "result": 1100, "unit": "nM"},
      {"measurement": "inhibition", "setting": "[35]", "result": "Active"},
      {"measurement": "IC50", "setting": "[36]", "result": 70, "unit": "nM"},
      {"measurement": "GI50", "setting": "[37]", "result": 73, "unit": "nM"},
      {"measurement": "Vd", "setting": "[38]", "result": 6.03, "unit": "L/kg"},
      {"measurement": "GI50", "setting": "[39]", "result": 8000, "unit": "nM"},
      {"measurement": "Activity", "setting": "[40]", "result": "Active"}
    ]}
  ]
}
